Screens (PubChem BioAssay)
Tn6 DDE FP: inhibitors of Tn6 peptide binding to human fibrin DD(E); inhibition, % at 8.3 µM; 0.21% of 370,000 active; Fibrin DD(E) TRITC-Tn6 fluorescence polarization displacement; AID 720509; P02675;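 active = inhibition above a per-campaign cutoff: mean of compounds within control limits plus 3 SD, cut at about 15% in these data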
Target sequence (P02675 whole entry, looked up): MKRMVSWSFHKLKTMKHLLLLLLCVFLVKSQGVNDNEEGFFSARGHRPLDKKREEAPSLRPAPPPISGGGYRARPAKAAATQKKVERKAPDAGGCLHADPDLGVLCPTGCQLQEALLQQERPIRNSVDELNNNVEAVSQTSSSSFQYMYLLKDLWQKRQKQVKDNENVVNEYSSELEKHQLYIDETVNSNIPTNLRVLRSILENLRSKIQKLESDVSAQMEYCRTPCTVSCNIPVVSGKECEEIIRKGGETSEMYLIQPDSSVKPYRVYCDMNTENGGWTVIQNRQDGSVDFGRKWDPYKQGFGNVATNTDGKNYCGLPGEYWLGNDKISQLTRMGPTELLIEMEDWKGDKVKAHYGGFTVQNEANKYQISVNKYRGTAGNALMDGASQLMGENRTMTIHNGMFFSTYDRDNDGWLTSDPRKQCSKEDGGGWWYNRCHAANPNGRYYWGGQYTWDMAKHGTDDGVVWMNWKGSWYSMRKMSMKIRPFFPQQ
MT1-MMP act inh: MT1-MMP (human) activation inhibition; GFP/RFP ratio change, % at 20 µM; 0.061% of 360,000 active; HT1080 RFP-PRO-GFP cells, GFP/RFP ratio fluorescence, overnight; percent of plate control window, DMSO zero; P50281;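 active = GFP/RFP ratio change of at least 30% with cell ATP level not reduced by more than half and red fluorescence within 50% of control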
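Read-out: GFP/RFP fluorescence ratio; Test system: RFP-PRO-GFP reporter HT1080 cells; Compound dosing: single-point 20 µM compound, 1% DMSO; Times: overnight compound exposure at 37 °C.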
DDE Tn7 FP inh: inhibitors of Tn7 peptide binding to human fibrin DD(E); P02675; FP displacement of FITC-Tn7 peptide from fibrin DD(E); 0% = median of compound wells per plate; inhibition, % at 8.3 µM; 0.13% of 370,000 active; AID 720508;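 active = inhibition above the mean of compounds falling within the control limits plus 3 SD of them, cut at about 14% in these data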
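Test system – human fibrin DD(E) · Times – 10 min preincubation, 3 h with tracer, room temperature · Detection – fluorescence polarization of the labelled Tn7 tracer · Measure – percent inhibition normalized to high-control wells · Benchmarks – high control wells with 10 µM unlabelled Aha-Tn7 peptide (full inhibition) · Repeats – singlicate testing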
ADAM10 inh: ADAM10 inhibition, QFRET primary screen; recombinant ADAM10, EDANS/DABCYL FRET peptide cleavage, 3 h; O14672; 0.62% of 370,000 active; AID 720582; inhibition, % at 7 µM;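 active = inhibition above a per-campaign cutoff equal to the mean of compounds falling between control-based bounds plus 3 SD, cut at about 20% in these data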
ADAM17 inh: ADAM17 inhibition, QFRET primary screen; P78536; recombinant ADAM17, EDANS/DABCYL FRET peptide cleavage; inhibition, % at 6.95 µM; 0.83% of 370,000 active; AID 720648;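 active = inhibition above the mean of compounds lying between control limits plus 3 SD, set per campaign, cut at about 8.5% in these data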
ADAM10 ctr: ADAM10 inhibition, counter-screen for ADAM17 exosite hits | 47% of 2,900 active | recombinant ADAM10, EDANS/DABCYL FRET peptide cleavage, 3 h | shares compounds with ADAM17 inh | inhibition, % at 6.95 µM;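 active = mean inhibition over the triplicate runs exceeds the activity threshold set in the earlier primary screen, cut at about 20% in these data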
ADAM17 confirm: confirmation of inhibitors of human ADAM17 | shares compounds with ADAM17 inh | recombinant ADAM17, EDANS/DABCYL QFRET peptide cleavage | inhibition, % at 6.95 µM | 65% of 2,900 active | AID 743257;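 active = mean inhibition across replicates above the hit cutoff set in the primary screen, cut at about 8.5% in these data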
Large screens that a line does not name were inactive (follow-up assays come after a bar, where shown); ! = not active in a repeat. A selection: hits, their analogues and other compounds. The true share with any hit is near 1.6%.

CC(C)=CCc1c(O)ccc(C(=O)Cc2ccccc2)c1O	ADAM17 inh 10 | ADAM10 ctr 24 | ADAM17 confirm 13
Cc1[nH]n(-c2ncc(-c3ccccc3)s2)c(=O)c1C(c1ccc(Br)cc1)C(C#N)C#N (configuration not stated)	ADAM17 inh 8.7 | ADAM10 ctr inactive | ADAM17 confirm 12.4
CCc1ccc(NC(=O)C2=CC(c3ccc(OC)cc3)=NS(=O)(=O)N2C)cc1	ADAM17 inh 9.2 | ADAM10 ctr 24 | ADAM17 confirm 15
COc1ccc(Nc2nc(N)nc(CSC(=S)N3CCCCC3C)n2)cc1 (configuration not stated)	ADAM17 inh 9.7 | ADAM10 ctr inactive | ADAM17 confirm 10
CC(C)(C)[C@@H]1/C(=C/C2CC2)N2C(=O)C[C@@H](c3ccccc3)N=C2N1Cc1ccc2c(c1)OCO2	none (no result: MT1-MMP act inh)
COCCCN1C(=O)c2[nH]nc(-c3cc(C)cc(C)c3O)c2C1c1ccc(O)c(OC)c1 (configuration not stated)	none
Cc1cc(-c2ccccc2)n(-c2cc(N/N=C/c3ccccc3O)ncn2)n1	ADAM17 inh 8.7 | ADAM10 ctr inactive | ADAM17 confirm inactive
COc1ccc(N2CCN(C(=O)C3CCN(S(=O)(=O)c4c(C)noc4/C=C/N(C)C)CC3)CC2)cc1	ADAM17 inh 10.5 | ADAM10 ctr inactive | ADAM17 confirm inactive
O=C(NCCc1ccc(F)cc1)c1ccc(Sc2ccccc2Cl)c([N+](=O)[O-])c1	none (no result: MT1-MMP act inh)
CCC[C@H]1[C@@H](NC(=O)c2ccc(N(C)C)cc2)CC[C@@]23CCCN2C(=O)CCC[C@@H]13	none (no result: MT1-MMP act inh)
NC(=O)C1CCN(c2nc3c(S(=O)(=O)c4ccccc4)nnn3c3ccccc23)CC1	ADAM17 inh 13 | ADAM10 ctr inactive | ADAM17 confirm inactive
COc1ccc(N/N=C(\C#N)C(=N)N2CCOCC2)cc1	ADAM17 inh 8.8 | ADAM10 ctr inactive | ADAM17 confirm inactive
Cc1ccc(Cn2cc(COC(=O)N3CCOCC3)nn2)cc1	none (no result: MT1-MMP act inh)
COc1cccc(NC(=O)Cc2csc(NC(=O)Nc3ccccc3OC)n2)c1	ADAM17 inh 10.4 | ADAM10 ctr 34.8 | ADAM17 confirm 17.8
CCc1ccccc1NC(=O)[C@@H]1CCCN1S(=O)(=O)c1cccc2cccnc12	none (no result: MT1-MMP act inh)
COC(=O)[C@@]1(Cc2ccc(F)cc2)[C@H]2c3cc(C(=O)N(C)C)n(Cc4ccc(OC)c(OC)c4)c3C[C@H]2CN1C(=O)c1ccccc1	none (no result: MT1-MMP act inh)
C=CC[C@@H](CC(=O)N[C@H](CO)Cc1ccccc1)C(=O)N[C@H](COC(=O)[C@@H](CC=C)Cc1ccc(F)cc1)Cc1c[nH]c2ccccc12	ADAM10 inh 24, ADAM17 inh 11 | ADAM10 ctr 44 | ADAM17 confirm 22
O=C(COC(=O)/C=C/c1cccc(Cl)c1)Nc1ccc(N2CCOCC2)cc1	none
Oc1c(C(Nc2ccccn2)c2ccccn2)ccc2cccnc12 (configuration not stated)	none
CCCCNC(=O)C[C@H]1C[C@@]2(C(=O)OC)C(=C[C@H](C(C)C)O[C@@H]2C2CC2)N(Cc2ccc3c(c2)OCO3)C1=O	none (no result: MT1-MMP act inh)
O=C(NC1=NCCS1)c1cc(-c2cccc(Br)c2)nc2ccccc12	ADAM17 inh 9.1 | ADAM10 ctr inactive | ADAM17 confirm 9.3
COc1ccc(CN2CCC(CNC(=O)NC3CCCC3)CC2)cc1	none (no result: MT1-MMP act inh)
COc1cc(NC(=O)c2cc(C)on2)cc(C(=O)Nc2cccc(C(F)(F)F)c2)c1	ADAM17 inh 12! | ADAM10 ctr 34 | ADAM17 confirm 16
N#C/C(=N\Nc1ccc(F)cc1)C(=N)N1CCCCC1	none
COc1ccc(NCC(=O)N/N=C/c2c(C)nn(Cc3ccccc3)c2Cl)cc1	none
O=C(C(=O)N1CCN(C(=O)c2cccs2)CC1)c1cccc(C(F)(F)F)c1	none (no result: MT1-MMP act inh)
COC(=O)[C@@]12CCCCN1[C@H](c1ccc(SC3CCCCC3)c(OC)c1)[C@@H]1C(=O)N(C)C(=O)[C@@H]12	ADAM17 inh 10 | ADAM10 ctr 29 | ADAM17 confirm 17
CCCCCCCCn1cnc2c(N)c(C)c(C)cc21	ADAM17 inh 8.8 | ADAM10 ctr inactive | ADAM17 confirm 9.0
Cc1c(Cl)cccc1NC(=S)/C(=C(\[O-])c1ccc(Cl)s1)[n+]1ccccc1	ADAM17 inh 9.6 | ADAM10 ctr inactive | ADAM17 confirm inactive
O=C(C1CCCN1S(=O)(=O)c1ccc(Cl)s1)N1CCN(c2ccccc2)CC1 (configuration not stated)	none (no result: MT1-MMP act inh)
Cc1ccc(C2=NS(=O)(=O)N(C)C(C(=O)Nc3ccc4c(c3)OCO4)=C2)cc1	ADAM17 inh 13 | ADAM10 ctr inactive | ADAM17 confirm 14
O=C(Cn1nc(-c2ccccc2)ccc1=O)NCCc1ccccc1F	none (no result: MT1-MMP act inh)
Cc1cnc(C(=O)N2CCc3c([nH]c4ccccc34)C2c2ccc(F)cc2)cn1 (configuration not stated)	none
Cc1ccc(-c2cc(NC(=O)Cc3c(C)[nH]c4ccccc34)ccc2Nc2cccnc2)cc1	none (no result: MT1-MMP act inh)
COc1cc(C(=O)NC2CCCCN(Cc3cccc(Cl)c3)C2=O)cc(OC)c1OC (configuration not stated)	none (no result: MT1-MMP act inh)
CC(C)C[C@H]1CNC(=S)N1C[C@H]1CCCN1C[C@H](Cc1ccccc1)N1C[C@H](Cc2ccc(O)cc2)N(CCc2ccccc2)C1=S	ADAM17 inh 9.5 | ADAM10 ctr inactive | ADAM17 confirm 9.5
C=CCOC(=O)C1=C[C@H](C2CCCCC2)C[C@H](OCc2ccc(CO)cc2)O1	none
CC1CCCN(C(=O)Nc2ccc([N+](=O)[O-])cc2)C1 (configuration not stated)	none (no result: MT1-MMP act inh)
O=C1CC(Nc2ccc3ccccc3c2)C(=O)N1Cc1ccccc1 (configuration not stated)	ADAM17 inh 10.0 | ADAM10 ctr inactive | ADAM17 confirm 11.1
COC(=O)c1cc2c(c3c4cc(C)ccc4n(S(=O)(=O)c4ccc(C)cc4)c13)C(=O)N(Cc1ccccc1)C2	none (no result: MT1-MMP act inh)
CCCC/C=C1/[C@H](c2ccccc2)N(C)C2=N[C@@H](c3ccccc3)CC(=O)N21	none (no result: MT1-MMP act inh)
COC(=O)[C@]12C[C@H](CC(=O)NCC3CCCCC3)C(=O)N(CCc3ccc(OC)c(OC)c3)C1=C[C@H](COCc1ccccc1)O[C@@H]2C	ADAM17 inh 11 (no result: MT1-MMP act inh) | ADAM10 ctr 26 | ADAM17 confirm 9.1
